Source: ChEMBL document CHEMBL3102843, “Synthesis and antifungal activity of substituted 2,4,6-pyrimidinetrione carbaldehyde hydrazones” (Bioorg Med Chem, 2014)
In brackets after ≈: the same amount, converted by molar mass. Activity calls are given as the source filed them. How the calls were made is not given here.

What was measured:
Candida albicans = experiment: Antifungal activity against Candida albicans ATCC 10231 after 48 to 72 hrs by broth microdilution method; format: functional
Outline: (§1)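 Broth microdilution per NCCLS. Organisms were subcultured on Sabouraud agar. Inoculum was 5–7 colonies from YM agar in sterile water, adjusted to 0.5 McFarland at 530 nm (1–5×10⁶ cells/mL stock), held 30 min at RT, then diluted 1:50 in HEPES-buffered RPMI 1640. DMSO stocks were twofold-diluted, with final DMSO ≤1%. Plates ran 48–72 h at 35 °C, humid. MIC is the lowest concentration giving ≥80% growth reduction vs drug-free wells, scored visually. Fluconazole or amphotericin B ran as drug control.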

Nakaseomyces glabratus = experiment: Antifungal activity against Candida glabrata ATCC 48435 after 48 to 72 hrs by broth microdilution method; format: functional; outline: as §1

Row | SMILES | MIC80 (Candida albicans) | MIC80 (Nakaseomyces glabratus)
1 | CN1C(=O)C(/C=N/c2ccncc2)C(=O)N(C)C1=O | inactive | inactive
2 | CN/N=C/C1C(=O)NC(=O)NC1=O | inactive | inactive
3 | CN1C(=O)C(=Cc2ccc(O)cc2)C(=O)N(C)C1=O | inactive | inactive
4 | O=C1NC(=O)C(=Cc2ccc(O)cc2)C(=O)N1 | inactive | inactive
5 | O=C1NC(=O)C(/C=N/c2cccc(O)c2)C(=O)N1 | inactive | inactive
6 | C/C(=N\CCCCCC(=O)O)C1C(=O)NC(=O)NC1=O | inactive | inactive
7 | CN1C(=O)C(=Cc2ccc(N(C)C)cc2)C(=O)N(C)C1=O | inactive | inactive
8 | COc1ccc(/N=C/C2C(=O)N(C)C(=O)N(C)C2=O)cc1 | inactive | inactive
9 | CN1C(=O)C(/C=N/NS(=O)(=O)c2ccccc2)C(=O)N(C)C1=O | inactive | inactive
10 | COc1ccc(C(=O)N/N=C(\C)C2C(=O)N(C)C(=O)N(C)C2=O)cc1 | inactive | inactive
11 | C/C(=N\c1ccncc1)C1C(=O)N(C)C(=O)N(C)C1=O | inactive | inactive
12 | CN1C(=O)C(/C=N/C2N=NN=N2)C(=O)N(C)C1=O | inactive | inactive
13 | CN1C(=O)C(=Cc2ccc(O)cc2O)C(=O)N(C)C1=O | inactive | 2 µg/mL (≈ 7.24 µM)
14 | C/C(=N\NS(=O)(=O)c1ccc(C)cc1)C1C(=O)NC(=O)NC1=O | inactive | inactive
15 | C/C(=N\NS(=O)(=O)c1ccccc1)C1C(=O)N(C)C(=O)N(C)C1=O | inactive | inactive
16 | O=C1NC(=O)C(/C=N/NC(=O)c2ccccc2)C(=O)N1 | inactive | inactive
17 | COc1cc(OC)c(C=C2C(=O)N(C)C(=O)N(C)C2=O)c(OC)c1 | inactive | inactive
18 | Cc1ccc(S(=O)(=O)N/N=C/C2C(=O)N(C)C(=O)N(C)C2=O)cc1 | inactive | inactive
19 | C/C(=N\NC(=O)c1ccc([N+](=O)[O-])cc1)C1C(=O)NC(=O)NC1=O | inactive | 125 µg/mL (≈ 375 µM)
20 | COC(=O)N/N=C/C1C(=O)N(C)C(=O)N(C)C1=O | inactive | inactive

Row | SMILES | MIC80 (Candida albicans) | MIC80 (Nakaseomyces glabratus)
21 | C/C(=N\c1ccccc1)C1C(=O)N(C)C(=O)N(C)C1=O | inactive | inactive
22 | O=C1NC(=O)C(/C=N/c2ccncc2)C(=O)N1 | inactive | inactive
23 | CN(C)c1ccc(C=C2C(=O)NC(=O)NC2=O)cc1 | 62 µg/mL (≈ 239 µM) | inactive
24 | O=C1NC(=O)C(/C=N/c2ccc([N+](=O)[O-])cc2)C(=O)N1 | inactive | inactive
25 | CN1C(=O)C(/C=N/c2ccc([N+](=O)[O-])cc2)C(=O)N(C)C1=O | inactive | inactive
26 | COC(=O)N/N=C(\c1ccc(O)cc1)C1C(=O)N(C)C(=O)N(C)C1=O | inactive | inactive
27 | COC(=O)N/N=C(\C)C1C(=O)N(C)C(=O)N(C)C1=O | inactive | inactive
28 | O=C1NC(=O)C(=Cc2ccco2)C(=O)N1 | inactive | inactive
29 | C/C(=N\Nc1ccccc1)C1C(=O)NC(=O)NC1=O | 2 µg/mL (≈ 7.68 µM) | 2 µg/mL (≈ 7.68 µM)
30 | CN1C(=O)C(/C=N/n2cnnc2)C(=O)N(C)C1=O | inactive | inactive
31 | O=C1NC(=O)C(/C=N/c2ccc(-c3ccccc3)cc2)C(=O)N1 | inactive | inactive
32 | O=C1NC(=O)C(C(=NNc2ccc(C(=O)O)cc2)C2C(=O)NC(=O)NC2=O)C(=O)N1 | inactive | 125 µg/mL (≈ 300 µM)
33 | C/C(=N\NC(=O)c1ccccc1)C1C(=O)NC(=O)NC1=O | inactive | inactive
34 | O=C1NC(=O)C(/C=N/c2ccc(O)cc2)C(=O)N1 | inactive | inactive
35 | CN1C(=O)C(/C=N/N)C(=O)N(C)C1=O | 125 µg/mL (≈ 631 µM) | 16 µg/mL (≈ 80.7 µM)
36 | CN/N=C(\C)C1C(=O)N(C)C(=O)N(C)C1=O | inactive | inactive
37 | COc1ccc(/N=C/C2C(=O)NC(=O)NC2=O)cc1 | inactive | inactive
38 | O=C1NC(=O)C(=C/C=C/c2ccccc2)C(=O)N1 | 62 µg/mL (≈ 256 µM) | inactive
39 | O=C1NC(=O)C(=Cc2cccc3ccccc23)C(=O)N1 | 125 µg/mL (≈ 469 µM) | inactive
40 | C/C(=N\c1ccc(O)cc1)C1C(=O)NC(=O)NC1=O | inactive | inactive

Row | SMILES | MIC80 (Candida albicans) | MIC80 (Nakaseomyces glabratus)
41 | C/C(=N\c1ccc(O)cc1)C1C(=O)N(C)C(=O)N(C)C1=O | inactive | inactive
42 | CN1C(=O)C(/C(=N/Nc2ccc(C(=O)O)cc2)c2ccccc2)C(=O)N(C)C1=O | inactive | inactive
43 | C/C(=N\N)C1C(=O)NC(=O)NC1=O | inactive | inactive
44 | C/C(=N\Nc1ccc([N+](=O)[O-])cc1[N+](=O)[O-])C1C(=O)NC(=O)NC1=O | inactive | inactive
45 | COc1ccc(/N=C(\C)C2C(=O)NC(=O)NC2=O)cc1 | inactive | inactive
46 | C/C(=N\c1ccncc1)C1C(=O)NC(=O)NC1=O | inactive | inactive
47 | O=C1NC(=O)N(c2ccccc2)C(=O)/C1=C\c1ccc(O)cc1 | inactive | inactive
48 | O=C1NC(=O)C(=Cc2ccc3ccccc3c2)C(=O)N1 | 125 µg/mL (≈ 469 µM) | inactive
49 | CN1C(=O)C(/C=N/c2ccc(-c3ccccc3)cc2)C(=O)N(C)C1=O | inactive | inactive
50 | COc1ccc(C(=O)N/N=C(\C)C2C(=O)NC(=O)NC2=O)cc1 | inactive | inactive
51 | O=C1NC(=O)C(/C=N/n2cnnc2)C(=O)N1 | inactive | inactive
52 | N/N=C/C1C(=O)NC(=O)NC1=O | 125 µg/mL (≈ 735 µM) | 16 µg/mL (≈ 94 µM)
53 | C/C(=N\NC(=O)c1ccc([N+](=O)[O-])cc1)C1C(=O)N(C)C(=O)N(C)C1=O | inactive | inactive
54 | O=C1NC(=O)C(=Cc2ccccc2)C(=O)N1 | inactive | inactive
55 | O=C1NC(=O)C(/C=N/NS(=O)(=O)c2ccccc2)C(=O)N1 | inactive | inactive
56 | O=C1NC(=O)C(/C=N/c2ccccn2)C(=O)N1 | inactive | inactive
57 | C/C(=N\Nc1ccc([N+](=O)[O-])cc1)C1C(=O)NC(=O)N(c2ccccc2)C1=O (stereo not given) | 31.5 µg/mL (≈ 82.6 µM) | 16 µg/mL (≈ 42 µM)
58 | CN1C(=O)C(=C/C=C/c2ccccc2)C(=O)N(C)C1=O | 62 µg/mL (≈ 229 µM) | 125 µg/mL (≈ 462 µM)
59 | CN1C(=O)C(/C=N/NC(=O)c2ccccc2)C(=O)N(C)C1=O | inactive | inactive
60 | CN1C(=O)C(/C=N/c2cccc(O)c2)C(=O)N(C)C1=O | inactive | inactive
